# Data reported in the EternaBench riboswitch data.
# Test system: MS2 coat protein
# Test: apparent Kd, MS2 coat protein; higher = weaker binding; RNA-MaP array; FMN 200 µM where present
# Method in brief: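 Stalled E. coli RNA polymerase transcribed each design on Illumina sequencing-chip clusters. The clusters were titrated with SNAP-549-labelled MS2 coat protein, starting at 0.7 or 1.5 nM and doubling up to 3 µM, first without ligand and then with constant ligand, in 100 mM Tris-HCl pH 7.5, 80 mM KCl, 4 mM MgCl2, BSA, DTT, yeast tRNA and Tween-20. Green signal was normalised to red-channel RNA signal and to the control-cluster median Fmax. The apparent Kd is the median of filtered binding-curve fits made for each cluster.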
# [1] = designed as: ON switch for flavin mononucleotide, no ligand
# [2] = ligand present: flavin mononucleotide, designed as: ON switch for flavin mononucleotide
# [3] = designed as: OFF switch for flavin mononucleotide, no ligand
# [4] = ligand present: flavin mononucleotide, designed as: OFF switch for flavin mononucleotide
Sequence,apparent Kd [1],apparent Kd [2],apparent Kd [3],apparent Kd [4]
CGCUGUAACGCAGGAUAUGCAUUGGAUUACAAUGCAGAAGGGCGAUUACAUGAGGAUCACCCAUGUGUAAACAGUGAAGAAGAG,220 nM,41.2 nM,–,–
GUGAAACAUGAGGAUCACCCAUGUGAGGAUAUGUUUUAGUACUGCAGACAGUACAUCUAUAGAAGGCACAAUGG,–,–,38.9 nM,70.7 nM
AGUUCUUGUGAAGGAUAUACGGCGGGUCGCGCAGUAGAAGGUCACAUGAGGAUCACCCAUGUCGACAAUGUGCAGUAUCGACAA,–,–,135 nM,271 nM
CUAUAUAUAUGAGGAUAUCUAUAUCCAACAUGAGGAUCACCCAUGUUGAGGAUCACCCAUGUAAAGGAGAAGGCAUAUAUAUAG,43.2 nM,14.9 nM,–,–
CAGCGCUGUCGAGAGGAUAUGCUGUGAUGGACAUGAGGAUCACCCAUGUUAGCGAUAGCAUUACUGUAGAAGGCUCUACAGCUGC,13.4 nM,12.8 nM,–,–
GCCAGUUAUGUAGGAUAUGCGAAGCGAGCCUGAGCAGAAGGACAUGAGGAUCACCCAUGUAUUGCGGUUUGAGUACUGAUCGCU,–,–,27.9 nM,107 nM
UGCAUGUAAGGAUAUGCAACCUGCGCUCAUUAGCAGGUCAAGCAGAAGGUACAUGAGGAUCACCCAUGUGUCCG,–,–,31.2 nM,156 nM
AGUCGGAGCAGAGGAUAUACAUGAGGAUCACCCAUGUAAUAAAGUGAAGACUGGAAACAGUCAAUGUAGAAGGCUGCUCCGACA,–,–,27.2 nM,210 nM
GUGCCUUGGGAGAAGGCCGAUAGCAAAGCUAUCGGAGGAUAUCCAUACCGGAAACGGACAUGAGGAUCACCCAUGUGGCACAAA,16.3 nM,7.6 nM,–,–
AAAUGAUGAGGAUAUACAUGAGGAUCACCCAUGUGUAAAAAUAAAUACACAAAAGAAAGUAGAAGGCAUCAAAA,–,–,31.6 nM,124 nM
AACAAGUGAGGAUAUGAAAAUACAACAAACAAACAUCUACAUCAGAAGGCACAUGAGGAUCACCCAUGUUAAUC,–,–,20.9 nM,23.2 nM
AUUUUGCGAGGAUAUACAUGAGGAUCACCCAUGUACGCUCAGCAGGGUGAAGGCUCUUGUAGAAGGCGUUCUGA,–,–,88.2 nM,45.8 nM
UUACAUACAAAGUUACAUGAGGAUCACCCAUGUUUAUUGGGAAGAAGGGUAACAUUAUUAAAUAUAUAGGAUAUUUCACAAUUG,558 nM,359 nM,–,–
UGUCGGAGCAGAGGAUAUUACAUGAGGAUCACCCAUGUAUGAACCAAUGGCUGGAAACAGCAAUGUAAGAAGGCUGCUCCGACA,–,–,9.69 nM,64.5 nM
GCAGCUAAUAUUAUACAUGAGGAUCACCCAUGUUACAUGAGUAAGGAUAUUGAUGAUUAUAUAAACAAGAAGGUACGUAGCUGC,15.7 nM,7.49 nM,–,–
AUCAGCUCGUCAGGAUAUACGUCACUGGGUCAGCAGUGUGGUAAGAUCACAUGAGGAUCACCCAUGUAGAAGGGACGAGCUGAU,–,–,66.3 nM,483 nM
GAUAGGAAGUAAGGAUAUAGACAUGAGGAUCACCCAUGUCUGUGCCGCGUGGAUGAAGGGAGUGUCUAGAAGGUACUGCUCUGU,–,–,15.5 nM,7.5 nM
AUUCGUGAGUAGGAUAUGCUGUUGCCAGAACGAGUAGAAGGACUCACAUGAGGAUCACCCAUGUGGUGUCUAAG,–,–,19.9 nM,170 nM
AGUUUACAUGAGGAUCACCCAUGUGAGGAUAUGGUUUCGCUGGCCGUAGCCAGUGGAACCAGAAGGCGCGUGAU,–,–,87.6 nM,164 nM
UGUCGGAGCAGAGGAUAUUACAUGAGGAUCACCCAUGUAUGAUCCAAUAGCUGGAAACAGCAAUGUAAGAAGGCUGCUCCGACA,–,–,291 nM,8.48 nM
CUCUUGGCAGGAUAUGCUCUCUUAGACAUGAGGAUCACCCAUGUGCUCAUUCCUUCUUUUGCAGAAGGGCCUUAAC,–,–,71.4 nM,52.3 nM
GCGUCAGAAUUAAUUGUGACAGACAGAAGGCAAUAGUAUGUGACAGACAUGAGGAUCACCCAUGUUGAGGAUAUGUAUUGACAC,–,–,6.6 nM,7.36 nM
AUAAAACAUGAGGAUCACCCAUGUGAGGAUAUGCUAAAAUAAAAUAAAAUAAAAUAAUGCAGAAGGCACAAAUA,–,–,59.6 nM,74.6 nM
